CHOP UPR activ: activators of apoptotic CHOP UPR arm, primary screen, cell-based, CHO-CHOP luciferase reporter, luminescence, uHTS. 330,000 compounds, 0.34% hits. activation, % at 10 µM. UPR activation; percent of tunicamycin response over DMSO baseline. AID 449763, 2010;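 active = at 10 µM dose, activation of 40% or more, normalized to positive control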;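 note: 100% = tunicamycin at 10 µg/mL and 0% = DMSO alone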
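System: CHO-CHOP luciferase reporter cell line; amount: 500 cells/well; buffer or medium: F12 medium containing 10% fetal bovine serum; incubation: 6 h compound exposure at 37 °C after overnight seeding; measured by: luciferase luminescence after 10 min with Steady-Glo reagent; evaluation: % reporter activation, DMSO baseline versus tunicamycin full activation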
XBP1 UPR activ: activators of adaptive XBP1 UPR arm, primary screen, cell-based, CHO-XBP1 luciferase reporter, luminescence, uHTS. activation, % at 20 µM. IRE1-XBP1 UPR activation; percent of tunicamycin response, DMSO as zero. AID 463104, 2010. 330,000 compounds, 0.33% hits;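 active = versus positive control, 20 µM dose yields 30% or more activation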;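 note: 100% = tunicamycin at 10 µg/mL and 0% = DMSO only wells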
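Signal: luciferase luminescence; Assay system: CHO-XBP1 luciferase reporter cells; Amount: one thousand reporter cells per well; Dosing: 20 µM single concentration, DMSO 1%; Benchmarks: high control tunicamycin 10 µg/mL final, low control DMSO vehicle only; Schedule: 6 h compound exposure at 37 °C, 5% CO2; Evaluation: percent activation relative to tunicamycin reference.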
tim23-1 inh: growth inhibitors of tim23-1 mutant yeast, primary screen, luminescence, uHTS | S. cerevisiae tim23-1 growth, BacTiter-Glo luminescence, 24 h | inhibition, % at 20 µM | 330,000 compounds, 1.3% hits;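 active = growth inhibition of the mutant yeast at or above 50%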;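 note: temperature-sensitive mutant grown at 25 °C; plate controls were DMSO-treated mutant yeast for no effect and medium wells lacking yeast for full effect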
TIM10 inh: growth inhibitors of isogenic TIM10 control yeast, primary screen, counter-screen for tim10-1 yeast inhibitor project, luminescence, uHTS. S. cerevisiae TIM10 strain growth, BacTiter-Glo luminescence, 24 h. inhibition, % at 10 µM. 330,000 compounds, 1.4% hits. AID 463195, 2010;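 active = inhibition of 40% or more at the single tested concentration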;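 note: wild-type TIM10 isogenic control strain grown at permissive 25 °C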
tim10-1 inh: growth inhibitors of tim10-1 mutant yeast, primary screen, luminescence, uHTS; S. cerevisiae tim10-1 ts strain growth, BacTiter-Glo, 24 h; inhibition, % at 20 µM; 330,000 compounds, 2.2% hits;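 active = inhibition of at least 40%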;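 note: mutant grown at 25 °C; 0% = DMSO wells with yeast and 100% = wells holding no yeast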
tim10-1 conf: growth inhibitors of tim10-1 mutant yeast, confirmation, single concentration, luminescence, S. cerevisiae. AID 463213, 2010. inhibition, % at 20 µM. shares compounds with tim10-1 inh. S. cerevisiae tim10-1 ts strain growth, BacTiter-Glo, 24 h. 7,400 compounds, 56% hits;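 active = inhibition of yeast growth at or above a set limit in either of two repeat tests at 20 µM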;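 note: tim10-1 mutant grown at permissive 25 °C to find synthetic lethal compounds; 0% = DMSO yeast wells and 100% = medium wells without yeast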
Active calls of the source: *; nt = no result shown; ! = a repeat was not active. Compounds with a hit are over-represented: about 3.9% of the library has one in this group of screens.

SMILES	CHOP UPR activ	XBP1 UPR activ	tim23-1 inh	TIM10 inh	tim10-1 inh	tim10-1 conf
CC(=O)Nc1nc(-c2ccccc2)nc(-c2ccccc2OC(C)=O)n1	0	0	39	29	48*	16
COc1ccc(/C=C/C(=O)N2CCCc3ccccc32)c(OC)c1	3	0	38	0	15	nt
CCOC1(OCC)C(c2ccc(N)cc2)C(C#N)(C#N)C1(OCC)OCC (configuration not stated)	0	0	44	39	42*	28
Cc1ccc(S(=O)(=O)N(Cc2ccccc2)c2ccccc2C(=O)NCc2ccco2)cc1	-1	-2	38	12	41*	20
COC(=O)/C=C/c1ccc2c(c1)S(=O)(=O)N(Cc1ccc(OC)cc1)[C@H]2CC(=O)OC	-1	-5	11	14	12	nt
O=C(CSc1cc(Cl)ccc1Cl)NC1CCCC1	1	-4	12	-6	-20	nt
COc1cccc(N2CCN(CC(=O)Nc3nc(C)c(C(=O)N(C)C)s3)CC2)c1	-2	-5	10	-7	9	nt
Cc1nc2ccc(S(=O)(=O)c3ccc4nc(C)[nH]c4c3)cc2[nH]1	0	-5	-4	-5	-24	nt
CC(C)CNC(=O)/C(C#N)=C1\N=C(NC(=O)c2ccco2)c2ccccc21	4	8	38	27	47*	-3
CCOC(=O)C1CCCN(C2CC(=O)N(c3cccc(C(F)(F)F)c3)C2=O)C1 (configuration not stated)	1	1	33	31	56*	42*
CCCN(CC(=O)Nc1ccccc1Br)CC(=O)Nc1ccc(F)c(F)c1F	2	-1	24	-4	31	nt
COCCn1c(SCC(=O)N(C)c2ccccc2)nc2c([nH]c3ccccc32)c1=O	1	-6	1	2	7	nt
O=C(NCc1ccncc1)c1ccc(S(=O)(=O)Nc2ccccc2)cc1	-1	2	10	-1	-1	nt
Cc1ccc(C(=O)N(CC(=O)NC2CCCC2)c2ccccc2Cl)s1	1	5	21	25	14	nt
COc1cc(O)cc(O)c1C(=O)/C=C/c1ccccc1	6	-3	36	30	37	nt
CCCCn1c(N)c(N(CCOC)C(=O)CCC2CCCCC2)c(=O)[nH]c1=O	1	-2	-3	5	9	nt
Cc1noc(C)c1COc1ccccc1C(=O)N(C)Cc1ccc(C(C)(C)C)cc1	0	0	49	17	42*	20
CCOC(=O)N1CCN(C(=O)c2ccc3nc(N4CCC(C)CC4)sc3c2)CC1	-2	1	23	27	37	nt
O=C1c2cccc(Cl)c2C(=O)c2c1cccc2N1CCCC1	-2	-3	42	38	53*	38*
CN(C)S(=O)(=O)N1CCN(c2cc(Cl)ccc2Cl)CC1	-1	0	28	-13	43*	20
CCN(CC)CCN(C(=O)c1cc2ccccc2cc1OC)c1nc2ccc(OC)cc2s1	-2	-4	38	16	56*	24
O=S(=O)(c1ccccc1F)N1CCN(CCOc2ccccc2)CC1	1	-2	39	13	20	nt
CCOc1ccc(N2C(=O)CC(N3CCN(c4ccc(Cl)cc4)CC3)C2=O)cc1 (configuration not stated)	1	-4	16	2	45*	24
CN(Cc1ccccc1)C(=S)NC(=O)c1ccc(-c2ccccc2)cc1	2	1	6	8	11	nt
CC(C)(C)c1ccc(OCCC(=O)Nc2ccc(N3CCOCC3)cc2N2CCOCC2)cc1	2	-1	43	17	28	nt
SMILES	CHOP UPR activ	XBP1 UPR activ	tim23-1 inh	TIM10 inh	tim10-1 inh	tim10-1 conf
CC(c1ccccc1)n1c(-c2ccc(C(C)(C)C)cc2)n[nH]c1=S (configuration not stated)	3	-3	48	27	25	nt
O=C(NNC(=O)c1ccc(-c2ccccc2)cc1)Nc1ccc(F)cc1F	-1	-4	-5	-22	-4	nt
CCOC(=O)c1c(C)oc2ccc(NS(=O)(=O)c3cccs3)cc12	1	-1	37	29	42*	21
CCOc1cc(C2C(C#N)=C(N)OC(C)=C2C(C)=O)c(Br)c(Br)c1OC(C)C (configuration not stated)	-1	14	45	5	46*	27
Cc1cc(C)c(NC(=O)CCCn2c(=O)oc3ccccc32)c(C)c1	-1	-2	9	-1	8	nt
CSCCC(NC(=O)c1ccccc1)C(=O)N/N=C(\C)Cc1ccccc1 (configuration not stated)	1	-1	-16	-6	-10	nt
O=C(CCCN1C(=O)c2ccccc2C1=O)Nc1ccc(S(=O)(=O)N2CCCCC2)cc1	-1	-2	31	9	41*	32*
Cc1ccc(S(=O)(=O)N(C)c2ccc(OCC(=O)Nc3cccc(-n4cnnn4)c3C)cc2)cc1	1	-3	16	-10	7	nt
CCN(Cc1ccc2c(c1)OCCO2)C(=O)CN1C(=O)NC2(CCc3ccccc32)C1=O (configuration not stated)	1	-3	6	0	13	nt
Nc1cccnc1Sc1cccc(Cl)c1	-2	-2	33	19	41*	30
Cc1nn(-c2ccccc2)c(C)c1/C=N/NC(=O)c1ccc(F)cc1	2	1	16	12	20	nt
Cc1ccc(-c2nc3ccccn3c2NCc2ccc3c(c2)OCO3)cc1	4	3	39	38	47*	26
C=CCN1CC(c2nc3ccccc3n2Cc2cccc3ccccc23)CC1=O (configuration not stated)	0	-3	27	30	45*	15
COc1ccc(NS(=O)(=O)c2ccc(C)c(C(=O)N3CC(C)OC(C)C3)c2)cc1 (configuration not stated)	2	-4	-2	3	29	nt
CC(C)CN(CC(C)C)C(=S)Nc1ccc(Cl)cc1	2	-3	44	37	55*	47*
Cc1noc(C)c1NC(=O)Nc1ccc2c(c1)C(=O)N([C@H](C)CO)C[C@H](C)[C@@H](CN(C)S(=O)(=O)c1cccs1)O2	3	2	13	-4	14	nt
N/C(=N\OC(=O)Cc1ccc(Cl)cc1)c1ccncc1	3	-1	9	-1	12	nt
COc1ccc(OC)c(NC(=O)C2CC(=O)N(c3ccc(Br)cc3)C2)c1 (configuration not stated)	-2	0	39	23	43*	26
CC(C)N(Cc1nc(-c2ccccc2)no1)C(=O)c1ccc2c(c1)OCO2	0	0	34	20	81*	24
Cc1c(Cl)cccc1NC(=S)NCCc1ccc(Cl)cc1	3	-5	32	22	23	nt
